ChEMBL document CHEMBL5058577, “EUbOPEN Chemogenomics Library 2 (Multiplex)” (2022)

Tested on: HEK-293T
Assay: Multiplex assay against HEK293T
Assay type: toxicity, cell-based
Details: human
Outline: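 Cells were classed with CellPathfinder machine-learning gating, first as Hoechst high-intensity objects or normal cells, then (normal cells) as healthy, pyknosed or fragmented nuclei, and finally (pyknosed cells) as mitotic or apoptotic. Staining of live cells at seeding used Hoechst33342, BioTracker Green Microtubule Cytoskeleton Dye, MitoTracker Red and Annexin V Alexa Fluor 680, with imaging on a CQ1 microscope at 37°C and 5% CO2 after compound addition. Tubulin, mitochondrial-mass and membrane-permeability phenotypes are per cents of healthy-nucleus cells.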

[1] = 12 h, 1 µM, compound concentration 1 uM, replicate 1
[2] = 12 h, 1 µM, compound concentration 1 uM, replicate 2
[3] = 12 h, 10 µM, compound concentration 10 uM, replicate 1
[4] = 12 h, 10 µM, compound concentration 10 uM, replicate 2
[5] = 24 h, 1 µM, compound concentration 1 uM, replicate 1
[6] = 24 h, 1 µM, compound concentration 1 uM, replicate 2
[7] = 24 h, 10 µM, compound concentration 10 uM, replicate 1
[8] = 24 h, 10 µM, compound concentration 10 uM, replicate 2
[9] = 48 h, 1 µM, compound concentration 1 uM, replicate 1
[10] = 48 h, 1 µM, compound concentration 1 uM, replicate 2
[11] = 48 h, 10 µM, compound concentration 10 uM, replicate 1
[12] = 48 h, 10 µM, compound concentration 10 uM, replicate 2

CC(=O)Nc1cccc2c1c(Sc1ccc(Cl)cc1)c(C)n2CC(=O)O [AZD1981]
Population Apoptotic (%) [1]: 37%
Population Fragmented Nuclei (%) [1]: 6%
Population Healthy Nuclei (%) [1]: 81%
Population Hoechst High Intensity Objects (%) [1]: 6%
Population Membrane Permeable-Phenotype (%) [1]: 0%
Population Mitochondria Different-Phenotype (%) [1]: 46%
Population Mitotic Cells (%) [1]: 62%
Population Normal (%) [1]: 93%
Population Pyknosed Nuclei (%) [1]: 11%
Population Tubulin-Different-Phenotype (%) [1]: 28%
Total Cell Count [1]: 405
Population Apoptotic (%) [2]: 60%
Population Fragmented Nuclei (%) [2]: 5%
Population Healthy Nuclei (%) [2]: 80%
Population Hoechst High Intensity Objects (%) [2]: 8%
Population Mitochondria Different-Phenotype (%) [2]: 57%
Population Mitotic Cells (%) [2]: 40%
Population Normal (%) [2]: 91%
Population Pyknosed Nuclei (%) [2]: 13%
Population Tubulin-Different-Phenotype (%) [2]: 18%
Total Cell Count [2]: 314
Population Apoptotic (%) [3]: 38%
Population Fragmented Nuclei (%) [3]: 8%
Population Healthy Nuclei (%) [3]: 78%
Population Hoechst High Intensity Objects (%) [3]: 7%
Population Membrane Permeable-Phenotype (%) [3]: 0%
Population Mitochondria Different-Phenotype (%) [3]: 44%
Population Mitotic Cells (%) [3]: 61%
Population Normal (%) [3]: 92%
Population Pyknosed Nuclei (%) [3]: 12%
Population Tubulin-Different-Phenotype (%) [3]: 29%
Total Cell Count [3]: 403
Population Apoptotic (%) [4]: 60%
Population Fragmented Nuclei (%) [4]: 6%
Population Healthy Nuclei (%) [4]: 77%
Population Hoechst High Intensity Objects (%) [4]: 15%
Population Mitochondria Different-Phenotype (%) [4]: 60%
Population Mitotic Cells (%) [4]: 39%
Population Normal (%) [4]: 84%
Population Pyknosed Nuclei (%) [4]: 15%
Population Tubulin-Different-Phenotype (%) [4]: 26%
Total Cell Count [4]: 318
Population Apoptotic (%) [5]: 20%
Population Fragmented Nuclei (%) [5]: 9%
Population Healthy Nuclei (%) [5]: 80%
Population Hoechst High Intensity Objects (%) [5]: 2%
Population Membrane Permeable-Phenotype (%) [5]: 0%
Population Mitochondria Different-Phenotype (%) [5]: 33%
Population Mitotic Cells (%) [5]: 79%
Population Normal (%) [5]: 97%
Population Pyknosed Nuclei (%) [5]: 9%
Population Tubulin-Different-Phenotype (%) [5]: 23%
Total Cell Count [5]: 568
Population Apoptotic (%) [6]: 54%
Population Fragmented Nuclei (%) [6]: 7%
Population Hoechst High Intensity Objects (%) [6]: 9%
Population Mitochondria Different-Phenotype (%) [6]: 42%
Population Mitotic Cells (%) [6]: 45%
Population Normal (%) [6]: 90%
Population Pyknosed Nuclei (%) [6]: 11%
Population Tubulin-Different-Phenotype (%) [6]: 16%
Total Cell Count [6]: 398
Population Apoptotic (%) [7]: 40%
Population Fragmented Nuclei (%) [7]: 7%
Population Healthy Nuclei (%) [7]: 79%
Population Hoechst High Intensity Objects (%) [7]: 4%
Population Membrane Permeable-Phenotype (%) [7]: 0%
Population Mitochondria Different-Phenotype (%) [7]: 28%
Population Mitotic Cells (%) [7]: 59%
Population Normal (%) [7]: 95%
Population Pyknosed Nuclei (%) [7]: 13%
Population Tubulin-Different-Phenotype (%) [7]: 25%
Total Cell Count [7]: 526
Population Apoptotic (%) [8]: 59%
Population Fragmented Nuclei (%) [8]: 8%
Population Healthy Nuclei (%) [8]: 81%
Population Hoechst High Intensity Objects (%) [8]: 12%
Population Mitochondria Different-Phenotype (%) [8]: 45%
Population Mitotic Cells (%) [8]: 40%
Population Normal (%) [8]: 87%
Population Pyknosed Nuclei (%) [8]: 9%
Population Tubulin-Different-Phenotype (%) [8]: 19%
Total Cell Count [8]: 387
Population Apoptotic (%) [9]: 21%
Population Fragmented Nuclei (%) [9]: 15%
Population Healthy Nuclei (%) [9]: 78%
Population Hoechst High Intensity Objects (%) [9]: 1%
Population Membrane Permeable-Phenotype (%) [9]: 1%
Population Mitochondria Different-Phenotype (%) [9]: 18%
Population Mitotic Cells (%) [9]: 78%
Population Normal (%) [9]: 98%
Population Pyknosed Nuclei (%) [9]: 6%
Population Tubulin-Different-Phenotype (%) [9]: 10%
Total Cell Count [9]: 908
Population Apoptotic (%) [10]: 38%
Population Fragmented Nuclei (%) [10]: 13%
Population Healthy Nuclei (%) [10]: 79%
Population Hoechst High Intensity Objects (%) [10]: 3%
Population Mitochondria Different-Phenotype (%) [10]: 20%
Population Mitotic Cells (%) [10]: 61%
Population Normal (%) [10]: 96%
Population Tubulin-Different-Phenotype (%) [10]: 12%
Total Cell Count [10]: 570
Population Apoptotic (%) [11]: 37%
Population Fragmented Nuclei (%) [11]: 14%
Population Healthy Nuclei (%) [11]: 78%
Population Hoechst High Intensity Objects (%) [11]: 2%
Population Membrane Permeable-Phenotype (%) [11]: 0%
Population Mitochondria Different-Phenotype (%) [11]: 18%
Population Mitotic Cells (%) [11]: 62%
Population Normal (%) [11]: 97%
Population Pyknosed Nuclei (%) [11]: 7%
Population Tubulin-Different-Phenotype (%) [11]: 11%
Total Cell Count [11]: 751
Population Apoptotic (%) [12]: 33%
Population Fragmented Nuclei (%) [12]: 16%
Population Hoechst High Intensity Objects (%) [12]: 4%
Population Mitochondria Different-Phenotype (%) [12]: 26%
Population Mitotic Cells (%) [12]: 66%
Population Normal (%) [12]: 95%
Population Pyknosed Nuclei (%) [12]: 5%
Total Cell Count [12]: 556
